According to ChEMBL document CHEMBL2040755, “Diverse combinatorial design, synthesis and in vitro evaluation of new HEPT analogues as potential non-nucleoside HIV-1 reverse transcription inhibitors” (Eur J Med Chem, 2012):
Converted amounts (≈) assume the structure as drawn.

How the values were obtained:
[1] = tested on: Human immunodeficiency virus 1; assay: Antiviral activity against HIV1 NL4-3 infected in human MT4 cells assessed as inhibition of virus-induced cytopathic effect after 5 days; format: functional, organism-based; conditions: Human immunodeficiency virus 1, NL4-3, MT4, 120 h
In short: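 HIV-1 NL4-3 titered in MT-4 cells after acute infection. Infected cells were exposed to various concentrations of compound and grown 5 days. Protection from virus-induced cytopathic effect was read as viable cell number by tetrazolium (MTT) colorimetry, giving EC50.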

[2] = Cytotoxicity against human MT4 cells after 5 days by MTT assay; format: cell-based
In short: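 Uninfected MT-4 cells exposed to various compound concentrations and allowed to proliferate 5 days. Viable cells quantified by tetrazolium-based colorimetric (MTT) method to give CC50.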

[3] = Selectivity index, ratio of CC50 for human MT4 cells to EC50 for HIV1 NL4-3; format: toxicity, cell-based; conditions: read-out: Ratio CC50/EC50
In short: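 SI taken as CC50 in uninfected MT-4 cells over EC50 against HIV-1 NL4-3. Both came from parallel 5-day MTT viability read-outs, in mock-infected and in infected cells exposed to various compound concentrations.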

[4] = tested on: Human immunodeficiency virus 1; assay: Ratio of HEPT EC50 to compound EC50 for HIV1 NL4-3; format: functional

Structure (SMILES) | EC50 [1] [µM] | CC50 at 120 h [2] [µg/mL] | selectivity ratio [3] | Ratio EC50 [4]
C[Si](C)(C)CCOCn1c(Sc2ccccc2)cc(=O)[nH]c1=O | > 71 | > 25 | – | –
C[Si](C)(C)CCOCn1c(Sc2cccc(N)c2)cc(=O)[nH]c1=O | > 68 | > 25 | – | –
C[Si](C)(C)CCOCn1c(Sc2c(Cl)cccc2Cl)cc(=O)[nH]c1=O | > 25.2 | 10.6 (≈ 25.3 µM) | – | –
C[Si](C)(C)CCOCn1c(Sc2cccc(Cl)c2)cc(=O)[nH]c1=O | > 30 | 11.6 (≈ 30.1 µM) | – | –
CCOCn1c(Sc2ccccc2)cc(=O)[nH]c1=O | > 90 | > 25 | – | –
CCOCn1c(Sc2cccc(N)c2)cc(=O)[nH]c1=O | > 85 | > 25 | – | –
CCOCn1c(Sc2c(Cl)cccc2Cl)cc(=O)[nH]c1=O | > 72 | > 25 | – | –
CCOCn1c(Sc2cccc(Cl)c2)cc(=O)[nH]c1=O | > 80 | > 25 | – | –
Cc1ccc(C)c(Cn2c(Sc3ccccc3)cc(=O)[nH]c2=O)c1 | > 74 | > 25 | – | –
Cc1ccc(C)c(Cn2c(Sc3cccc(N)c3)cc(=O)[nH]c2=O)c1 | > 71 | > 25 | – | –
Cc1ccc(C)c(Cn2c(Sc3c(Cl)cccc3Cl)cc(=O)[nH]c2=O)c1 | > 61 | > 25 | – | –
Cc1ccc(C)c(Cn2c(Sc3cccc(Cl)c3)cc(=O)[nH]c2=O)c1 | > 67 | > 25 | – | –
Cc1c(Sc2cccc(N)c2)n(COCC[Si](C)(C)C)c(=O)[nH]c1=O | 1.15 | > 25 | > 57 | –
Cc1c(Sc2c(Cl)cccc2Cl)n(COCC[Si](C)(C)C)c(=O)[nH]c1=O | > 21.3 | 9.2 (≈ 21.2 µM) | – | –
Cc1c(Sc2cccc(Cl)c2)n(COCC[Si](C)(C)C)c(=O)[nH]c1=O | > 24.9 | 9.9 (≈ 24.8 µM) | – | –
CCOCn1c(Sc2cccc(N)c2)c(C)c(=O)[nH]c1=O | 1.3 | > 25 | > 63 | –

Structure (SMILES) | EC50 [1] [µM] | CC50 at 120 h [2] [µg/mL] | selectivity ratio [3] | Ratio EC50 [4]
CCOCn1c(Sc2c(Cl)cccc2Cl)c(C)c(=O)[nH]c1=O | 4.7 | > 25 | > 15 | –
CCOCn1c(Sc2cccc(Cl)c2)c(C)c(=O)[nH]c1=O | 0.046 | > 25 | > 1670 | 67
Cc1ccc(C)c(Cn2c(Sc3ccccc3)c(C)c(=O)[nH]c2=O)c1 | 3.57 | > 25 | > 20 | –
Cc1ccc(C)c(Cn2c(Sc3cccc(N)c3)c(C)c(=O)[nH]c2=O)c1 | 5.2 | > 25 | > 13 | –
Cc1ccc(C)c(Cn2c(Sc3c(Cl)cccc3Cl)c(C)c(=O)[nH]c2=O)c1 | > 59 | > 25 | – | –
Cc1ccc(C)c(Cn2c(Sc3cccc(Cl)c3)c(C)c(=O)[nH]c2=O)c1 | 0.868 | 13.6 (≈ 35.2 µM) | > 40 | –
CCOCn1c(Sc2ccccc2)c(C)c(=S)[nH]c1=O | 1.9 | 2.38 (≈ 7.72 µM) | > 4 | –
CCOCn1c(Sc2cccc(Cl)c2)c(C)c(=S)[nH]c1=O | > 4.96 | 1.7 (≈ 4.96 µM) | – | –
Cc1c(Sc2ccccc2)n(COCC[Si](C)(C)C)c(=O)[nH]c1=O | > 27.3 | 9.9 (≈ 27.2 µM) | – | –
CCOCn1c(Sc2ccccc2)c(C)c(=O)[nH]c1=O | 0.086 | > 25 | > 1000 | 38
Cc1c(Sc2cccc(Cl)c2)n(COCCO)c(=O)[nH]c1=O | 1.2 | > 25 | > 60 | –
O=C1Nc2ccc(Cl)cc2[C@@](C#CC2CC2)(C(F)(F)F)O1 [EFAVIRENZ] | – | > 1 | – | –
Cc1c(Sc2ccccc2)n(COCCO)c(=O)[nH]c1=O [HEPT] | 3.28 | > 25 | > 25 | –
Cc1ccnc2c1NC(=O)c1cccnc1N2C1CC1 [NEVIRAPINE] | – | > 5 | – | –
Cc1cn([C@H]2C[C@H](N=[N+]=[N-])[C@@H](CO)O2)c(=O)[nH]c1=O [ZIDOVUDINE] | 0.004 | > 1 | > 1000 | –
